Drawing on BindingDB's records for doi:10.1016/j.bmc.2013.06.068 (University of Maryland, 2013), this text covers Ki for 6 molecules.

Assay [1] has as its target Sigma non-opioid intracellular receptor 1 (Rattus norvegicus, UniProt Q9R0C9). Put plainly: Displacement of [3H](+)-pentazocine from sigma 1 receptor in rat brain homogenates after 120 mins by liquid scintillation counting. The method in brief:
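σ1 sites labelled with 5 nM [3H](+)-pentazocine in rat brain homogenate; nonspecific binding defined with 10 μM haloperidol. Up to 12 competitor concentrations, incubated 120 min at 25 °C. Terminated by vacuum filtration onto PEI-soaked GF/B filters, bound radioactivity counted by liquid scintillation. Ki obtained by Cheng–Prusoff.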
A general note: Loss of bound radioactivity is the signal in a displacement assay; it reports binding, not function.

Assay [2] concerns the target Mu-type opioid receptor (Homo sapiens, UniProt P35372). In words: Displacement of [3H]DAMGO from human mu opioid receptor expressed in CHO cells after 120 mins by liquid scintillation counting. Summed up: (§1)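 Membranes from CHO cells stably expressing human μ, δ or κ opioid receptor. Radioligands: μ 1.3 nM [3H]DAMGO, δ 1.2 nM [3H]DPDPE, κ 1.7 nM [3H]U69,593; nonspecific with 1 μM of the matching unlabelled ligand.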

Assay [3] addresses Delta-type opioid receptor (Homo sapiens, UniProt P41143). Put plainly: Displacement of [3H]DPDPE from human delta opioid receptor expressed in CHO cells after 120 mins by liquid scintillation counting. The method in brief: as §1
Assay [4] has as its target Kappa-type opioid receptor (Homo sapiens, UniProt P41145). In words: Displacement of [3H]U69,593 from human kappa opioid receptor expressed in CHO cells after 120 mins by liquid scintillation counting. Summed up: as §1

Bounds are passed on as bounds.

As a reminder, the Ki is a dissociation constant, usually derived from enzyme kinetics or from competition with a known ligand.

Sigma non-opioid intracellular receptor 1, sequence (Q9R0C9 whole entry): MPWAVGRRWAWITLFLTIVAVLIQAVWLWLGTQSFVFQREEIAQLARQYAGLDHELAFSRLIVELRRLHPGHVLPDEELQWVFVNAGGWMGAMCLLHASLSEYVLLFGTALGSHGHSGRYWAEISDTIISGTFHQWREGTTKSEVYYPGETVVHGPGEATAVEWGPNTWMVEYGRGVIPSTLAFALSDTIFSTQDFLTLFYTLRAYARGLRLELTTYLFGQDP
Delta-type opioid receptor, sequence (P41143 whole entry): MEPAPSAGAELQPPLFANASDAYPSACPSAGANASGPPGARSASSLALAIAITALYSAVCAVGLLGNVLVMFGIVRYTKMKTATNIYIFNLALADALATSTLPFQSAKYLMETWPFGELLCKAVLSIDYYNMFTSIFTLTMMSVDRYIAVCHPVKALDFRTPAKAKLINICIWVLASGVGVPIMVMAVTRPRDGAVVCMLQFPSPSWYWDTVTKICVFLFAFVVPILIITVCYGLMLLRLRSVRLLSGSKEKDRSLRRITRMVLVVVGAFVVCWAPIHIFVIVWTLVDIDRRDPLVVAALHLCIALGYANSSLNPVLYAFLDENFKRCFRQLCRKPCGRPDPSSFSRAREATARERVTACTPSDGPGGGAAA
Kappa-type opioid receptor, sequence (P41145 whole entry): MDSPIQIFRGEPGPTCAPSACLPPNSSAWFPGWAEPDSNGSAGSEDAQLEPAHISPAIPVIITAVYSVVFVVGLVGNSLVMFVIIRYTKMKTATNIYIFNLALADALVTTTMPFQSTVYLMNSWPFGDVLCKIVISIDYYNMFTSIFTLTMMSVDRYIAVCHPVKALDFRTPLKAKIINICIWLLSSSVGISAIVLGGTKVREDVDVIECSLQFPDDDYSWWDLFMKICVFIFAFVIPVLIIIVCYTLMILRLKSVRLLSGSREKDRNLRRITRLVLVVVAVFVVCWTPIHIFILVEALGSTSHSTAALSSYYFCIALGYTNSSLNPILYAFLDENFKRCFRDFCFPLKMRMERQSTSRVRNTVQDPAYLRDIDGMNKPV
Mu-type opioid receptor, sequence (P35372 whole entry): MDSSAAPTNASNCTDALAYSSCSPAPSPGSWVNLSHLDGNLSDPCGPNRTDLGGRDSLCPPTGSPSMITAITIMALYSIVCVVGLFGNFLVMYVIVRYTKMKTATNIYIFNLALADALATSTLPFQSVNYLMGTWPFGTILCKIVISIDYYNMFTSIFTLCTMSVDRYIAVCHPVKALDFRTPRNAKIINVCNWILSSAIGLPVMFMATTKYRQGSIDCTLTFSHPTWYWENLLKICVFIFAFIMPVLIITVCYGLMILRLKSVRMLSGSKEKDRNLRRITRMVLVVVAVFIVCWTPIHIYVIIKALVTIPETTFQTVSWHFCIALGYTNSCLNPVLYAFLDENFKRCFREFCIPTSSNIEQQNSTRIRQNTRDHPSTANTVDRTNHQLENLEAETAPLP

With `CN(CCc1ccccc1)[C@H]1CCCC[C@@H]1O`, the Ki is 120 nM in assay [1], > 10000 nM in assay [2], > 10000 nM in assay [3] and > 10000 nM in assay [4].

On to `CN(C)[C@H]1CCCC[C@@H]1OC/C=C/c1ccccc1`, for which the Ki in assay [1] was 4.6 nM; in assay [2], 4200 nM; in assay [3], > 10000 nM; in assay [4] it was > 10000 nM.

For the molecule `CN(CCCc1ccccc1)[C@H]1CCCC[C@@H]1OCCCc1ccccc1`, the Ki in assay [1] is 790 nM; in assay [2], 3100 nM; in assay [3] it was 6200 nM; in assay [4] it was 2200 nM.

For `CN(CCCc1ccccc1)[C@H]1CCCC[C@@H]1O`, the figures for the Ki in assay [1], in assay [3] and in assay [4] were 19 nM, > 10000 nM and > 10000 nM, respectively.

Turning to `CN(CCc1ccccc1)[C@H]1CCCC[C@@H]1OCCCc1ccccc1`, the results for the Ki in assay [1], in assay [2] and in assay [3] were 84 nM, 1600 nM and > 10000 nM, respectively.

For the molecule `CN(C)[C@H]1CCCC[C@@H]1OCCCc1ccccc1`, the Ki in assay [1] is 59 nM; in assay [2], 2300 nM; in assay [3], > 10000 nM; in assay [4], > 10000 nM.
